From PubChem BioAssay
MrgX1 antag: human MrgX1 receptor antagonism, primary screen; MRGX1-HEK293 calcium flux, Fluo-4, BAM8-22 antagonism; active compounds read low; B-score at 10 µM; actives 1.3% (n = 310,000);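 active = calcium-response B-score plate-corrected more than 3 library SD below zero, starting fluorescence within 5 deviations, no agonist response on first addition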;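 also: peak minus trough fluorescence over baseline after final BAM8-22 challenge near maximal dose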
Target sequence (Q96LB2 whole entry, looked up): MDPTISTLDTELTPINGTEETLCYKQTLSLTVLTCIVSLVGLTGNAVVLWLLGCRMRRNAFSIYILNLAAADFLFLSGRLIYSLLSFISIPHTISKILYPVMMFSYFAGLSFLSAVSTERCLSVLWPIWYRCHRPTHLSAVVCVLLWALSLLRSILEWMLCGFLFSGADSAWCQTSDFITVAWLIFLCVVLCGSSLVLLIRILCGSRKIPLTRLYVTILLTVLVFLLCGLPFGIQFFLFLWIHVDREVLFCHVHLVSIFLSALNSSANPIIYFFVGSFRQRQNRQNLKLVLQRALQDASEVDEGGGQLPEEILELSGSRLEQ
MrgX1 PAM: human MrgX1 positive allosteric modulation, primary screen. actives 0.63% (n = 310,000). MrgX1-HEK293, Fluo-4 calcium flux, FDSS; active compounds read high. Q96LB2. B-score at 10 µM;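 active = plate-corrected calcium response at least 3 library SD above typical, normal starting fluorescence, not activating the receptor alone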;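 also: compound read alongside a low EC10 to EC30 dose of BAM8-22 agonist; peak minus trough fluorescence over baseline measured at the second addition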
RGS4 block: human RGS4 inhibition; B-score at 10 µM; actives 0.45% (n = 310,000); P49798; HEK293 M3R/RGS4 inducible, Fluo-4 calcium flux; active compounds read high; triggered by carbachol at its EC20;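 active = B-score, a plate-corrected calcium signal, over three deviations above library mean, with baseline fluorescence within five deviations of library mean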;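 also: RGS4 expression induced by doxycycline in cells with stable M3 receptor; B-score is computed from the integrated fluorescence ratio over baseline after carbachol; higher B-score means a larger calcium signal and so more RGS4 inhibition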
MrgX1 ag: human MrgX1 receptor agonism, primary screen; Q96LB2; MrgX1-HEK293 cells, Fluo-4 calcium fluorescence, agonist mode; active compounds read high; B-score at 10 µM; actives 0.44% (n = 310,000);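 active = calcium response B-score plate-corrected fluorescence ratio at least 3 library SD, with starting fluorescence B-score inside 5 SD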
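Assay system: MrgX1-expressing HEK293 cells / Amount: fifteen thousand cells per well / Doses: test compound in the initial addition of three / Timing: cells plated overnight, dye loaded 0.5 h 37 °C, 0.5 h room temperature / Technique: kinetic calcium dye fluorescence, Fluo-4 NW / Control set: positive and negative controls per plate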
PHOSPHO1 block: PHOSPHO1 (human) inhibition | Q8TCT1 | recombinant PHOSPHO1, absorbance phosphatase assay | inhibition, % at 13.3 µM | actives 1.1% (n = 290,000); in the data active = inhibition above about 60%
RGS4 act: potentiators or activators of RGS4. B-score at 10 µM. AID 463111. actives 0.92% (n = 310,000). HEK293 M3R/inducible RGS4, carbachol calcium flux Fluo4; active compounds read low;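 active = B-score of the integrated calcium signal more than 4 SD below the library mean, with starting fluorescence not abnormally high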;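 also: negative B-score means reduced calcium response which marks RGS4 activation or potentiation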
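Test system: HEK293 cells with stable M3R and inducible RGS4; also added: carbachol at ECmax as muscarinic agonist stimulus; schedule: dye loading 30 min 37 °C, buffer rest 30 min RT; technique: kinetic calcium fluorescence imaging with Fluo4-AM dye, 2 µM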
A number is an active result. Shown are actives, neighbours in structure and some others; about 4.5% of the full set was active somewhere.

`C#CCOCCOCCOCCNc1nc(N2CCN(C(=O)CCCCCCCCCCNC(=O)Cn3cc(CCCCCN)nn3)CC2)nc(N2CCN(C(=O)CCCCCCCCCCNC(=O)[C@H](CO)n3cc(CCCCCN)nn3)CC2)n1` gave MrgX1 antag inactive, MrgX1 PAM inactive and MrgX1 ag inactive.
CN(C)CC/C=C1/c2cc(F)ccc2CSc2ccc(F)cc21 was read as MrgX1 antag inactive, MrgX1 PAM inactive, RGS4 block inactive, MrgX1 ag inactive, PHOSPHO1 block inactive and RGS4 act inactive.
`O=[N+]([O-])c1ccc(Sc2n[nH]c(-c3ccc(Cl)cc3Cl)n2)nc1` gave MrgX1 antag inactive, MrgX1 PAM inactive, RGS4 block inactive, MrgX1 ag inactive, PHOSPHO1 block 67 and RGS4 act inactive.
For O=C1CCCN1CCCNc1ncnc2c1[nH]c1ccc(Cl)cc12 the results were MrgX1 antag inactive, MrgX1 PAM inactive, RGS4 block inactive, MrgX1 ag 37, PHOSPHO1 block inactive and RGS4 act inactive.
For COc1cccc(Nc2nc(-c3sc(NC(=O)CC(C)C)nc3C)cs2)c1 the results were MrgX1 antag inactive, MrgX1 PAM inactive, RGS4 block inactive, MrgX1 ag inactive, PHOSPHO1 block 104 and RGS4 act inactive.
`C/C(N)=C(/C#N)C(=O)CSc1nc2ccccc2[nH]1` gave MrgX1 antag inactive, MrgX1 PAM inactive, RGS4 block inactive, MrgX1 ag inactive, PHOSPHO1 block inactive and RGS4 act inactive.
Screening O=C(CSc1nc2ccc(S(=O)(=O)N3CCOCC3)cc2[nH]1)N1CCOCC1 returned MrgX1 antag inactive, MrgX1 PAM inactive, RGS4 block inactive, MrgX1 ag inactive, PHOSPHO1 block 67 and RGS4 act inactive.
For CCNC(=O)c1c(NC(=O)c2cc(-c3cc(C)ccc3O)n[nH]2)sc2c1CCCC2 the results were MrgX1 antag inactive, MrgX1 PAM inactive, RGS4 block inactive, MrgX1 ag inactive, PHOSPHO1 block inactive and RGS4 act inactive.
`CCOC(=O)[C@@H]1[C@H]2COc3ccc(Br)cc3[C@@H]2N2C(=O)N(c3ccc(OC)cc3)C(=O)[C@]12C` gave MrgX1 antag inactive, MrgX1 PAM inactive, RGS4 block inactive, MrgX1 ag inactive, PHOSPHO1 block inactive and RGS4 act inactive.
`CC1(C)Cc2c(sc3c2c(=N)n(Cc2ccco2)c(=O)n3Cc2ccc(F)cc2)CO1` gave MrgX1 antag -4.56, MrgX1 PAM inactive, MrgX1 ag inactive and PHOSPHO1 block inactive.
CNc1ccc(Br)cc(C(=O)/C=C/c2cccc(OC)c2OC)c1=O was read as MrgX1 antag -4.8, MrgX1 PAM inactive, RGS4 block inactive, MrgX1 ag inactive, PHOSPHO1 block inactive and RGS4 act inactive.
`Cc1ccc(C(CNS(=O)(=O)c2ccc(C)cc2)N2CCN(C)CC2)cc1` (stereo not drawn) gave MrgX1 antag inactive, MrgX1 PAM inactive, RGS4 block inactive, MrgX1 ag inactive and RGS4 act inactive.
`O=C(COc1ccccc1-c1ccccc1)NN=C1CCCC1` gave MrgX1 antag inactive, MrgX1 PAM inactive, RGS4 block inactive, MrgX1 ag inactive, PHOSPHO1 block 60.9 and RGS4 act inactive.
Cc1ccc2nc(N(CCCN(C)C)C(=O)c3ccc(S(=O)(=O)N4CCc5ccccc5C4)cc3)sc2c1 was read as MrgX1 antag inactive, MrgX1 PAM inactive, RGS4 block inactive, MrgX1 ag inactive, PHOSPHO1 block inactive and RGS4 act -7.8.
`CCc1ccc(Nc2n[n+](-c3ccccc3)c(/C=C/c3ccccc3)s2)cc1` gave MrgX1 antag inactive, MrgX1 PAM 7.42, RGS4 block inactive, MrgX1 ag inactive, PHOSPHO1 block inactive and RGS4 act inactive.
For C=CCc1cc(OC)ccc1OCCN(C)Cc1ccccc1 the results were MrgX1 antag inactive, MrgX1 PAM inactive, RGS4 block inactive, MrgX1 ag inactive, PHOSPHO1 block inactive and RGS4 act inactive.
For CCOc1ccc(CCNC(=O)c2ccccc2OCc2c(C)noc2C)cc1OCC the results were MrgX1 antag inactive, MrgX1 PAM inactive, RGS4 block inactive, MrgX1 ag inactive and RGS4 act inactive.
`Cc1cccc(N=C2NC(=O)/C(=C/c3cccnc3)S2)c1C` gave MrgX1 antag inactive, MrgX1 PAM inactive, RGS4 block inactive, MrgX1 ag inactive, PHOSPHO1 block inactive and RGS4 act inactive.
